Assay: Toxicity liver stage against HepG2, at 10uM
Format: cell-based
Set-up: test concentration 10 uM, cell line HepG2-A16-CD81EGFP
Conditions: human, HepG2-A16-CD81EGFP cells; read-out: INHIBITION
Procedure, shortened: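 Uninfected HepG2-A16-CD81EGFP cells, 3 × 10^3 per well, 1536-well, plated on prespotted compound at 10 μM final, parasite-free screening media added to match infected plates; puromycin 10 μM positive, DMSO 0.5% negative; run in parallel with 48 h PbLuc assay at 37 °C, 5% CO2; viability by CellTiter-Glo luminescence, normalized to controls.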

| SMILES | cytotoxicity at 10 µM [%] |
| --- | --- |
| c1ccc(O[C@H]2COCCN(CC3CC3)C2)cc1 | 5.76 |
| COc1ccc(C(=O)N2CCN3C(=O)CNC(=O)[C@@H]3C2)cc1 | -7.1 |
| CCN(CC)CC[C@H]1CN(C(=O)CC(C)(C)C)CC[C@H]1CC(=O)O | -0.668 |
| CSc1ncccc1C(=O)N(CCO)Cc1ccccc1 | 2.22 |
| O=C(c1cccc(C(F)(F)F)c1)N1CC(=O)N(C2CCC2)CC(O)C1 (stereo not given) | -3.16 |
| Cc1ccc2c(c1)C1(CC(=O)Nc3[nH]ncc31)C(=O)N2C (stereo not given) | -1.6 |
| CC1CC(=O)c2cc(C(=O)N3CCc4ccccc43)c(=O)[nH]c2C1 (stereo not given) | -5.67 |
| Cn1cc(NC(=O)CNC(=O)N2CCN(c3ccccc3)CC2)cn1 | 0.0207 |
| Cn1nc(N2CCCC(C(=O)Nc3nccs3)C2)ccc1=O (stereo not given) | 3.19 |
| O=C(C1CC=CC1)N1CC[C@@H]2O[C@H](COCC3CCOCC3)CC[C@@H]21 | -0.0499 |
| Cn1cccc1C(=O)N1CCc2ccc(=O)n(C)c2CC1 | -0.756 |
| COCC1CN(Cc2c(C)noc2C)Cc2cn(C)nc21 (stereo not given) | 13.2 |
| Cc1cc(C(=O)N2C[C@@H]3COC[C@]3(c3nnc(C(C)C)o3)C2)on1 | -2.52 |
| CCOc1cc(C)c(-c2cc(N)[nH]n2)cc1OCC | -7.27 |
| O=c1[nH]c2nc(N3CCCCCC3)ncc2c(=O)n1-c1cccc(F)c1 | 6.39 |
| O=c1c2cn[nH]c2nc(SCCN2CCOCC2)n1-c1ccccc1 | 0.219 |
| O=C(c1ccccn1)N1CCN(c2ccc(-c3cccnc3)nn2)CC1 | 2.84 |
| Cn1nc(C(=O)NCc2ccc(F)cc2)c2c1CCS(=O)(=O)C2 | 8.02 |
| Cc1nn(C(C)C)c2cnn(CC(=O)N3CCN(C)CC3)c12 | 9.51 |
| CCn1nc(C)c2ncnc(NCCN3CCOCC3)c21 | 8.93 |
| CCn1cc(S(=O)(=O)N(CCc2ccccc2)Cc2ccn(C)n2)cn1 | 2.6 |
| CCC1CNCc2cc3c(C)ccc(C)c3nc2O1 (stereo not given) | -4.22 |

| SMILES | cytotoxicity at 10 µM [%] |
| --- | --- |
| CCC(=O)NCCc1cc2nc(-c3ccncc3)ccn2n1 | 1.65 |
| O=S(=O)(c1ccccc1Cl)N1CCCC(c2ncc[nH]2)C1 (stereo not given) | 5.48 |
| Cc1noc(C)c1CN(C)C(=O)C1CCCCN1CC(C)C (stereo not given) | 2.64 |
| Cc1cccc2nc(CN3CCCC(C)C3)cc(=O)n12 (stereo not given) | 2.46 |
| Cc1noc(C)c1CS(=O)(=O)Cc1nc(C2CC2)no1 | 3.37 |
| Cc1ccc(CNC(=O)C2CCN(C(=O)C(C)C)CC2)n1C | 5.71 |
| Cc1nnc(C(C)Nc2cccc(COCCOC(C)C)c2)o1 (stereo not given) | 2.29 |
| COC(=O)C1CN(Cc2nc(C(C)(C)C)cs2)C[C@@H](C)O1 (stereo not given in full) | -8.22 |
| CN(C1CCN(c2ccccn2)CC1)S(=O)(=O)c1ccccc1F | 14 |
| COCCNC(=O)C1(c2ccc(C)c(OC)c2)CCCC1 | -3.21 |
| Fc1ccc(CNC2CCN(CCc3ccncc3)CC2)cc1F | -12.6 |
| COc1ccc(NC(C)C(=O)N2CCN(c3ccccc3)CC2)cn1 (stereo not given) | 9.75 |
| Cc1nc(C(C)(C)NC(=O)Nc2ccncc2)no1 | 9.32 |
| Cc1n[nH]c(C2CN(CC(=O)NCCc3ccccc3)CCO2)n1 (stereo not given) | 10.2 |
| Fc1ccc(CN2CCCCC2Cn2cncn2)c2ncccc12 (stereo not given) | 6.95 |
| Cc1nc(C)c(C(=O)N2CCCC(n3ccnc3C)C2)s1 (stereo not given) | -5.19 |
| Cc1nc(C)n(C2CCCN(C(=O)CCc3cn(C)nc3C)C2)n1 (stereo not given) | -11.5 |
| O=C(NCCSCc1ccc(Br)s1)C1CCCN(C(=O)c2cccs2)C1 (stereo not given) | -1.79 |
| CC(C)(C)CC(=O)NCC(=O)Nc1ccn(Cc2cccnc2)n1 | 15.4 |
| CCCN1C(=O)C2(CCCCC2)NC1c1c[nH]nc1-c1cccnc1 (stereo not given) | 4.59 |
| CC(C)=CCN1CCN(C(=O)C2CC2)CC1 | 6.64 |
| CC(C)c1nccn1CCn1cnc2ccsc2c1=O | 4.4 |

| SMILES | cytotoxicity at 10 µM [%] |
| --- | --- |
| NS(=O)(=O)c1cnn(-c2ccc(NC(=O)C3CCCCC3)cn2)c1 | 2.27 |
| CCOc1cc(CNC(C)c2ccc(F)cc2)ccn1 (stereo not given) | 10.9 |
| c1ccc(Cc2nc(CNCCn3cccn3)cs2)cc1 | -2.79 |
| CCN(Cc1ccc(F)cc1Cl)C1CCS(=O)(=O)C1 (stereo not given) | 14.9 |
| O=C(NCCC1CC1)NCc1cccc(-n2ccnc2)c1 | 19.7 |
| Cc1cc(NCC(C)C)ccc1C(=O)N(C)C | 9.86 |
| COCC1CN(C(=O)Nc2cc(Br)ccc2F)CCO1 (stereo not given) | -0.749 |
| Cc1nc(C2CCCN(C(=O)CN3CCCNC3=O)C2)sc1C (stereo not given) | 10.4 |
| CCCNC(=O)CCNC(=O)Cc1nc(-c2ccco2)oc1C | 23.7 |
| O=C(C1CCOC1)N1CC2(CCN(c3ccccc3)C2)C1 (stereo not given) | 9.88 |
| CC(=O)N1CCO[C@@H]2CN(S(=O)(=O)c3cccs3)CC[C@@H]2C1 | 7.66 |
| CN(CC1(CO)CCOCC1)[C@@H]1c2ccccc2C2(CCNCC2)[C@H]1O | -6.87 |
| Cc1cc(C(=O)N2CCCC(O)(CN3CCCC3)C2)ccc1Cl (stereo not given) | 1.6 |
| NCCc1nc(N(Cc2cncs2)C2CC2)c2ccccc2n1 | -7.15 |
| CC(C)(C)CC(=O)N1CCC(n2cc(C3(O)CCCC3)nn2)CC1 | 8.64 |
| CN(Cc1nccs1)C1CCN(c2ncccn2)CC1 | 10.1 |
| CC(=O)N[C@@H](CC(C)C)C(=O)N1CCC(n2cc(C(C)(C)N)nn2)CC1 | -11.7 |
| CCS(=O)(=O)N1CCC(c2nnc(CN3CCCCCC3)n2C)CC1 | -8.01 |
| Cc1nc(C(=O)N2CCC(c3nccn3Cc3ccncc3)CC2)cs1 | -2.85 |
| C=C(C)COc1ccccc1CNCCc1c[nH]cn1 | -2.21 |
| Cc1cnccc1N1CCN(C(=O)CCCN2CCCCC2)CC1 | 0.0879 |
| Cc1c(NC(=O)NC2CN3CCC2CC3)cccc1C(=O)N1CCCC1 (stereo not given) | 10.1 |

| SMILES | cytotoxicity at 10 µM [%] |
| --- | --- |
| CCn1c(N)nc2cc(C(=O)NCCc3sccc3C)cnc21 | -23.3 |
| Cc1ccccc1N1CCCN(C(=O)CCCS(N)(=O)=O)CC1 | -16 |
| COc1ccccc1Oc1ncccc1CNC(=O)C(C)N1CCCC1 (stereo not given) | -5.39 |
| CO[C@H]1CN(C(=O)c2ccc3oc(C)cc3c2)CC[C@@]12CCCO2 | 0.153 |
| CC(=O)N1CCCN(C(=O)c2cnn(C(C)(C)C)c2C)CC1 | 2.89 |
| Cc1nnc(NC(=O)NCc2ccc(OC(C)C)nc2)s1 | -10.4 |
| CC1CN(CC(=O)Nc2ccncc2)CCN1c1nccs1 (stereo not given) | 29.5 |
| Cc1nn(C)c(C)c1NC(=O)CN1CCN(c2nccs2)C(C)C1 (stereo not given) | -5.55 |
| Cc1cc2n(n1)CC(CNCc1ccc(Oc3ccccc3)nc1)CN2 (stereo not given) | -10.1 |
| CC(C)c1noc(CCCC(=O)N2CCN(Cc3ccsc3)CC2)n1 | -5.19 |
| O=C(c1ccc2c(c1)COC2)N1CCN(CCO)CC1 | -16.5 |
| CCn1ncc2c1CCCC2NCc1ccc(OC)c(F)c1 (stereo not given) | -6.07 |
| CCCc1noc(CN2CCC(c3ccnn3CCO)CC2)n1 | -19.9 |
| CC(c1cc(F)ccc1F)N(C)C(=O)NCc1ccnc(N(C)C)c1 (stereo not given) | -16.8 |
| Cc1nnc2n1CCN(C(=O)c1ccnc(N(C)C)c1)C2 | -16.2 |
| CCC(CC)C(=O)N(C)CC(=O)Nc1ccc(Br)cn1 | -11.2 |
| Cc1cc(C)n(CC2CCCN2C(=O)c2c(C)noc2C)n1 (stereo not given) | -13.8 |
| O=C(NCCNc1ncccn1)C1CC(=O)N(C2CCCC2)C1 (stereo not given) | -16.2 |
| CC(C)CN1CC(C(=O)NCCNc2ncccn2)CC1=O (stereo not given) | -23 |
| Cc1nc(C2CCCN2CCCc2nc3ccccc3o2)no1 (stereo not given) | -9.24 |
| O=C(NCCNc1ncccn1)N1CCN(C2CCCC2)CC1 | -10 |
| COc1c(C2CCCN2CC(=O)Nc2ccncc2)c(C)nn1C (stereo not given) | -12.7 |

| SMILES | cytotoxicity at 10 µM [%] |
| --- | --- |
| Cc1ccc2cc(C(=O)N3CCC(Nc4cccnn4)CC3)[nH]c2c1 | -21 |
| CC(Cn1ccnc1)NC(=O)N1CCCN(Cc2cccs2)CC1 (stereo not given) | -12.4 |
| Cc1nc(C)n(CC2CN(CCC(=O)N3CCCCC3)CCO2)n1 (stereo not given) | -4.64 |
| O=C(CCSc1ccccc1F)NS(=O)(=O)c1ccc2c(c1)OCCO2 | -0.841 |
| O=C(CCc1ccc(F)cc1)NS(=O)(=O)c1ccc2c(c1)OCCO2 | -12.8 |
| Cc1cnn(CC2CN(Cc3cccc(C(=O)N(C)C)c3)CCO2)c1 (stereo not given) | -1.73 |
| CCC1c2ccsc2CCN1C(=O)NCc1cc[nH]n1 (stereo not given) | -8.88 |
| Cc1nc(C)n(CC2CCCN(CC(=O)Nc3c(C)n[nH]c3C)C2)n1 (stereo not given) | 0.813 |
| Cc1n[nH]c(C)c1NC(=O)CN1CCCC(CNC(=O)C(C)(C)C)C1 (stereo not given) | -4.64 |
| CN1CCOC(CNCc2cccc(OCC(F)(F)F)c2)C1 (stereo not given) | -6.44 |
| c1cnc(N2CCO[C@H]3[C@H](OCC4CCOCC4)CC[C@@H]32)nc1 | 4.55 |
| Cc1noc(C)c1CN1CC[C@@H]2O[C@H](COCC(C)C)CC[C@@H]21 | 8.28 |
| Cc1nc(CN2CCN(Cc3ccoc3)Cc3cccnc32)cs1 | -5.25 |
| CC(C)NC(=O)N1CCc2ncc(CN3CCOCC3)n2CC1 | 6.28 |
| Cc1noc(C)c1CN1CCn2c(CN3CCN(C)CC3)cnc2C1 | 8.98 |
| CC(C)NC(=O)CC1COC2(CCN(Cc3ccccc3)CC2)C1 (stereo not given) | 6.38 |
| Cc1ccc(N2CC[C@H]3O[C@@H](C(=O)NCc4ccco4)CC[C@H]32)nn1 | 2.03 |
| CC(=O)N1[C@H](Cn2cncn2)C[C@@H]2CN(c3ncc(F)cn3)CC[C@@H]21 | -5.09 |
| c1cnc(N2CCC3(CCN(Cc4ccncc4)CC3)CC2)nc1 | -1.85 |
| O=C1NC2(CCN(CCO)CC2)CC1c1ccccc1 (stereo not given) | -3.83 |
| CS(=O)(=O)N1C[C@H]2CC[C@@H](C1)N(C(=O)Cn1nc3ccccc3n1)C2 | 10.8 |
| CN(C)S(=O)(=O)N1C[C@@H]2C[C@H](C(=O)NCc3ccccc3)[C@H](C1)O2 | 4.09 |

Reference: ChEMBL document CHEMBL4513216, “Probing the Open Global Health Chemical Diversity Library for Multistage-Active Starting Points for Next-Generation Antimalarials” (ACS Infect Dis, 2020)
